Measured values from ChEMBL document CHEMBL1128175, “Pyrrolo[2,1-c][1,4]benzothiazines: synthesis, structure-activity relationships, molecular modeling studies, and cardiovascular activity” (J Med Chem, 1995).

Key:
[1] = target: T1, Voltage-gated L-type calcium channel (Rattus norvegicus, UniProt P22002+Q02485+P27732); test: Inhibition of [3H]nitrendipine binding at L-type [Ca2+] channel in rat cortex homogenate by 50%.
Method in brief: (§1)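 Cerebral cortex from male Sprague-Dawley rats, homogenized in 50 mM Na-Hepes pH 7.4 and washed five times by centrifugation at 48000g. Bound ligand collected by rapid filtration and counted. IC50 by log-probit analysis, converted to Ki by the Prusoff method. At least three experiments in triplicate.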

[2] = target: T1, Voltage-gated L-type calcium channel; test: Calcium antagonistic activity by measuring [3H]nitrendipine displacement at calcium channel in rat cortex homogenate; assay type: functional, tissue-based; method in brief: as §1
[3] = species: Cavia porcellus; test: Inotropic negative potency on stimulated guinea pig left atrium; assay type: functional; settings: Cardiac atrium, read-out: ED50 (the source's name)
Method in brief: (§2)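 Guinea pig left atria driven at 1 Hz with 0.6-0.8 ms pulses at […], in oxygenated Tyrode at 35 °C, pH 7.4. Isometric force recorded. Cumulative compound additions of 0.1-100 µM from DMSO stock (bath DMSO ≤0.3%), each after steady state. Potency from log concentration-response curves by probit analysis, n = 6-8.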

[4] = species: Cavia porcellus; test: The compound was tested for the negative inotropic activity on isolated guinea pig left atrium at 5*10e-5 M; assay type: functional, Cardiac atrium; method in brief: as §2
[5] = species: Cavia porcellus; test: Inotropic negative potency on spontaneously beating right atrium of guinea pig; assay type: functional, Cardiac atrium
Method in brief: (§3)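 Spontaneously beating right atria from guinea pigs (300-400 g) in oxygenated Tyrode (95% O2-5% CO2), 35 °C, pH 7.4, recorded isometrically. Compounds from DMSO diluted in PSS (DMSO ≤0.3%), added cumulatively at 0.1-100 µM once steady state was reached.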

[6] = species: Cavia porcellus; test: The compound was tested for the negative chronotropic activity on isolated guinea pig spontaneously beating right atrium at 10e-4 M.; assay type: functional, Cardiac atrium; method in brief: as §3
[7] = species: Cavia porcellus; test: Tested for the calcium antagonistic activity on K+-depolarized guinea pig aortic strips at 5*10e-5 M.; assay type: functional, Aorta
Method in brief: (§4)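 Guinea pig aortic strips held at 1 g resting force and equilibrated 1 h in PSS. Contracted with 80 mM KCl (K+ replacing Na+). At plateau (about 30 min), compounds in DMSO were added cumulatively at 0.1-500 µM. Relaxation of isometric force measured.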

[8] = target: T2, Voltage-dependent L-type calcium channel subunit alpha-1C (Rattus norvegicus, UniProt P22002); test: Calcium antagonistic activity by measuring [3H]nitrendipine displacement from rat heart L-type [Ca2+] channel; assay type: functional
Method in brief: (§5)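 Rat hearts perfused through the aorta with ice-cold saline, homogenized in 50 mM Na-Hepes pH 7.4, filtered through cheesecloth and washed five times at 48000g. Incubated 90 min at 0 °C in the dark with [3H]nitrendipine. Six displacer concentrations used, separated by filtration. IC50 by log-probit analysis, converted to Ki by Cheng-Prusoff. At least three experiments in triplicate.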

[9] = species: Cavia porcellus; test: Tested for the negative inotropic activity on isolated guinea pig left atrium at 10e-4 M; assay type: functional, Cardiac atrium; method in brief: as §2
[10] = target: T1, Voltage-gated L-type calcium channel; test: Calcium antagonistic activity by measuring [3H]nitrendipine displacement at L-type [Ca2+] channel in rat cortex homogenate; assay type: functional, tissue-based; method in brief: as §1
[11] = species: Cavia porcellus; test: Tested for the negative chronotropic activity on isolated guinea pig spontaneously beating right atrium at 5*10e-5 M.; assay type: functional, Cardiac atrium; method in brief: as §3
[12] = species: Cavia porcellus; test: Tested for the calcium antagonistic activity on K+-depolarized guinea pig aortic strips at 10e-4 M.; assay type: functional; settings: Aorta; method in brief: as §4
[13] = target: T2, Voltage-dependent L-type calcium channel subunit alpha-1C; test: The compound was tested for calcium antagonistic activity by measuring [3H]nitrendipine displacement from rat heart L-type calcium channels; Not active; assay type: functional; method in brief: as §5
[14] = species: Cavia porcellus; test: The compound was tested for the negative chronotropic activity on isolated guinea pig spontaneously beating right atrium at 10e-5 M.; assay type: functional, Cardiac atrium; method in brief: as §3
[15] = species: Cavia porcellus; test: Tested for the negative inotropic activity on isolated guinea pig left atrium at 10e-5 M; assay type: functional, Cardiac atrium; method in brief: as §2
[16] = species: Cavia porcellus; test: The compound was tested for the calcium antagonistic activity on K+-depolarized guinea pig aortic strips; assay type: functional; settings: Aorta; method in brief: as §4
[17] = species: Cavia porcellus; test: Inotropic negative potency on stimulated guinea pig left atrium.; assay type: functional; settings: Cardiac atrium, read-out: ED50 (the source's name); method in brief: as §2
[18] = species: Cavia porcellus; test: Inotropic negative potency on stimulated guinea pig left atrium.(value in parentheses indicate 95% confidence limit*10e-6).; assay type: functional; settings: Cardiac atrium, read-out: ED50 (the source's name); method in brief: as §2
[19] = species: Cavia porcellus; test: The compound was tested for the negative inotropic activity on isolated guinea pig left atrium at 5*10e-6 M; assay type: functional, Cardiac atrium; method in brief: as §2
[20] = species: Cavia porcellus; test: Inotropic negative potency on spontaneously beating right atrium of guinea pig, activity is expressed as […] values; assay type: functional, Cardiac atrium; method in brief: as §3
[21] = species: Cavia porcellus; test: The compound was tested for the calcium antagonistic activity on K+-depolarized guinea pig aortic strips at 10e-4 M.; assay type: functional; settings: Aorta; method in brief: as §4
[22] = species: Cavia porcellus; test: Inotropic negative potency on spontaneously beating right atrium of guinea pig.(value in parentheses indicate 95% confidence limit*10e-6).; assay type: functional, Cardiac atrium; method in brief: as §3

T2 sequence (P22002 whole entry, the tested form may be a part): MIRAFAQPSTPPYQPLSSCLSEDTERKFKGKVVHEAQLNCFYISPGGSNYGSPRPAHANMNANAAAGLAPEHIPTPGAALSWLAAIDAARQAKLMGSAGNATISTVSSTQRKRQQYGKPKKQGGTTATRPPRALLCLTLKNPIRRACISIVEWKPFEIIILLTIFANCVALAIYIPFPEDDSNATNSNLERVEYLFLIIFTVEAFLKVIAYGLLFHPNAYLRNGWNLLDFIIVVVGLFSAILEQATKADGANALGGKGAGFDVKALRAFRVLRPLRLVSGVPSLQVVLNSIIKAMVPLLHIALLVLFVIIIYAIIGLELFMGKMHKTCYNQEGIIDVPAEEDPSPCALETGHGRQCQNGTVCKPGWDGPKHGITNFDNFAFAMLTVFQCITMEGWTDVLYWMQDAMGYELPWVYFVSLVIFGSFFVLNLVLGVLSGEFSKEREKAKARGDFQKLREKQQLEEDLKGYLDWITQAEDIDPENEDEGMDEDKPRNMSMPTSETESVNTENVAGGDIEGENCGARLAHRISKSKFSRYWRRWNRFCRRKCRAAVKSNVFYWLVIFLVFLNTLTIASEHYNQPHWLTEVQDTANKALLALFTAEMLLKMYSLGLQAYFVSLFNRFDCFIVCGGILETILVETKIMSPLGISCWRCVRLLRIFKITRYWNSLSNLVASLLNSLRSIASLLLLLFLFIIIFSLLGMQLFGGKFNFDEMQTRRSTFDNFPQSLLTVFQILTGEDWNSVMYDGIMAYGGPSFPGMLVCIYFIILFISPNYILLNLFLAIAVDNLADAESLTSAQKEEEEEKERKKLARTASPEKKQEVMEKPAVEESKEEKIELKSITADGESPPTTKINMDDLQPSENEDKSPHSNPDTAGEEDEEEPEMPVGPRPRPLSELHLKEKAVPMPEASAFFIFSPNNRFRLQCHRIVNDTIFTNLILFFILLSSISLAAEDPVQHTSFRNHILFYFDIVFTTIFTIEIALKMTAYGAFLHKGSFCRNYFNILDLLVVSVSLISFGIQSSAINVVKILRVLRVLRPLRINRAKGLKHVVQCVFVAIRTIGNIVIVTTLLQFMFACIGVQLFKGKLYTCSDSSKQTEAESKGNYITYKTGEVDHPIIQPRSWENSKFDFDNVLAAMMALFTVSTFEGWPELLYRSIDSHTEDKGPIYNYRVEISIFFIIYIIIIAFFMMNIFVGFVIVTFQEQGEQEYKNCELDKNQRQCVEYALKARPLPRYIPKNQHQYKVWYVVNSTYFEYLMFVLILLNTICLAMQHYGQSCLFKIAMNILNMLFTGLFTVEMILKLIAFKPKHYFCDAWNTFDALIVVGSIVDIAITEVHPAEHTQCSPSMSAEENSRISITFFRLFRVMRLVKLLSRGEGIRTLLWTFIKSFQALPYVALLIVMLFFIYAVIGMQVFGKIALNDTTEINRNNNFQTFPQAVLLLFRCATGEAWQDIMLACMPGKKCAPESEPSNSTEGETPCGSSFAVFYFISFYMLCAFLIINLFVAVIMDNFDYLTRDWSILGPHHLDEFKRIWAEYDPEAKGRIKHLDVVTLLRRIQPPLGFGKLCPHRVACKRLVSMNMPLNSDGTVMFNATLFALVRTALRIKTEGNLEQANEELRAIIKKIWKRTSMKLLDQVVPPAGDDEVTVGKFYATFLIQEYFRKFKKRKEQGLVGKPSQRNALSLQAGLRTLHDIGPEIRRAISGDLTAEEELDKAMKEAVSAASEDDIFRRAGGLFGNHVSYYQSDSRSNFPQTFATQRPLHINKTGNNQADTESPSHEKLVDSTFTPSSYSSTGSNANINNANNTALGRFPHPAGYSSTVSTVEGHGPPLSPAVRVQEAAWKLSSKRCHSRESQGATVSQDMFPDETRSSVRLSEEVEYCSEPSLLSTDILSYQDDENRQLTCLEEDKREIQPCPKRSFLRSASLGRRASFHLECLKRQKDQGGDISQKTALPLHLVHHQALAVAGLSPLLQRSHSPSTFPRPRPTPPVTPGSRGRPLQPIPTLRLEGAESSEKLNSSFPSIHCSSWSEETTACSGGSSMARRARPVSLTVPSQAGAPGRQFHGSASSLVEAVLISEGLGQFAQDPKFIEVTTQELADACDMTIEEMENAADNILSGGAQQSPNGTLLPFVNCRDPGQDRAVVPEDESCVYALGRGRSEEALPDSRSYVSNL

Row | Compound | IC50 [1] [nM] | EC50 [3] [nM] | Ki [10] [nM] | Decrease [11] [%] | inhibition at 100 µM [12] [%] | also measured
1 | COc1ccc([C@H]2Sc3ccccc3N3C(=O)CC[C@H]23)cc1 | 4.4 | 1200 | 2 | 39 | 32 | Decrease [9]: 60%; Ki [8]: 35 nM
2 | COc1ccc(C2(c3ccc(OC)cc3)Sc3ccc(C(F)(F)F)cc3-n3cccc32)cc1 | > 5000 |  |  |  |  | 
3 | O=C1CC[C@@H]2[C@@H](c3ccccc3)Sc3ccccc3N12 | 0.78 | 230 | 0.29 | 20 | 37 | Decrease [15]: 66%; IC50 [16]: 20000 nM
4 | CN(C)Cc1ccc2n1-c1cccc(Cl)c1SC2(c1ccccc1)c1ccccc1 | 82 |  | 31 |  |  | Ki [8]: 26 nM
5 | FC(F)(F)c1ccc2c(c1)-n1cccc1C(c1ccccc1)(c1ccccc1)S2 | 2060 |  | 772 |  |  | 
6 | CN(C)Cc1ccc2n1-c1ccccc1SC2(c1ccccc1)c1ccccc1 |  |  |  | 10 | 3.4 | Decrease [15]: 56%; EC50 [17]: 890 nM
7 | CN(C)Cc1ccc2n1-c1cc(C(F)(F)F)ccc1SC2(c1ccccc1)c1ccccc1 | 107 |  | 40.1 |  |  | 
8 | Clc1ccc2c(c1)-n1cccc1C(c1ccccc1)(c1ccccc1)S2 | 4350 |  | 1630 |  |  | 
9 | c1ccc(C2(c3ccccc3)Sc3ccccc3-n3cccc32)cc1 | 465 |  | 178 |  |  | 
10 | CC(=O)OC1(c2ccccc2)Sc2ccccc2-n2cccc21 (stereo unspecified) | 4700 |  | 1830 | 33 | 36 | Decrease [4]: 86%; EC50 [18]: 380 nM
11 | Clc1cccc2c1SC(c1ccccc1)(c1ccccc1)c1cccn1-2 | 320 |  | 120 |  |  | 
12 | COc1ccc(C2(OC(C)=O)Sc3ccccc3-n3cccc32)cc1 (stereo unspecified) | 30 |  | 11 | 70 | 11 | Decrease [15]: 71%; EC50 [18]: 240 nM; ED30 [22]: 2300 nM
13 | CC(=O)OC1(c2ccccc2)Sc2ccc(C(F)(F)F)cc2-n2cccc21 (stereo unspecified) | 65 |  | 24 |  |  | 

Further lines, with some results ahead:

Row | IC50 [1] [nM] | EC50 [3] [nM] | Ki [10] [nM] | Compound | Decrease [11] [%] | inhibition at 100 µM [12] [%] | also measured
14 | 12 |  |  | CCC(C)NCc1ccc2n1-c1ccccc1SC2c1ccc(OC)cc1 (stereo unspecified) |  |  | Ki [2]: 4.4 nM
15 | 15 | 600 |  | CCC(C)NCc1ccc2n1-c1ccccc1SC2c1ccc(OC)cc1OC (stereo unspecified) |  |  | Decrease [4]: 85%; ED30 [5]: 420 nM; Decrease [6]: 67%; Inhibition [7]: 18%; Ki [8]: 640 nM; Ki [2]: 5.5 nM
16 | 2160 | 730 | 809 | COc1ccc(C2(c3ccc(OC)cc3)Sc3ccccc3-n3c(CN(C)C)ccc32)cc1 | 48 | 12 | Decrease [9]: 78%
17 | > 5000 |  |  | COc1ccc(C2Sc3ccccc3-n3cccc32)cc1 (stereo unspecified) |  |  | 
18 | > 5000 |  |  | COc1ccc(C2(c3ccc(OC)cc3)Sc3ccccc3-n3cccc32)cc1 |  |  | 
19 | 4670 | 920 | 1750 | COc1ccc(C2Oc3ccccc3-n3c(CN(C)C)ccc32)cc1 (stereo unspecified) |  | 24 | Decrease [9]: 69%; Ki [13]: Not Active; Decrease [14]: 22%
20 | > 5000 |  |  | COc1ccc(C2Sc3ccccc3-n3c(CNc4ccc(F)cc4)ccc32)cc1 (stereo unspecified) |  |  | 
21 |  | 560 |  | COc1ccc(C2Sc3ccccc3-n3c(CNCCc4ccc(OC)c(OC)c4)ccc32)c(OC)c1 (stereo unspecified) | 10 |  | Decrease [4]: 83%; Inhibition [7]: 9%
22 |  | 840 |  | COc1ccc(C2Sc3ccccc3-n3c(CN(C)CCc4ccc(OC)c(OC)c4)ccc32)cc1 (stereo unspecified) | 32 | 4 | Decrease [9]: 86%; Ki [8]: 8.3 nM
23 | > 5000 |  |  | COc1ccc(C2Sc3ccccc3-n3c(CN4CCOCC4)ccc32)cc1 (stereo unspecified) |  |  | 
24 |  | 450 |  | COc1ccc(C2Sc3ccccc3-n3c(CNCCc4ccc(OC)c(OC)c4)ccc32)cc1 (stereo unspecified) | 14 |  | Decrease [9]: 82%; Inhibition [7]: 16%
25 |  | 150 |  | COc1ccc(C2Sc3ccccc3-n3c(CN(C)C)ccc32)c(OC)c1 (stereo unspecified) |  |  | Decrease [6]: 20%; Inhibition [7]: 5%; Ki [8]: 160 nM; Decrease [19]: 68%
26 |  | 1500 |  | CN(C)Cc1ccc2n1-c1ccccc1SC2c1ccccc1 (stereo unspecified) | 76 | 42 | Decrease [9]: 79%; ED30 [20]: 510 nM
27 |  | 810 |  | COc1ccc(C2Sc3ccccc3-n3c(CN(C)C)ccc32)cc1 (stereo unspecified) |  |  | Decrease [15]: 75%; Decrease [6]: 30%; Ki [8]: 53 nM; inhibition at 100 µM [21]: 10%
28 | 1600 | 860 |  | COc1ccc(C2Sc3ccccc3-n3c(CN(C)CCc4ccc(OC)c(OC)c4)ccc32)c(OC)c1 (stereo unspecified) | 18 |  | Decrease [4]: 62%; Inhibition [7]: 10%; Ki [2]: 740 nM
29 | 198 |  |  | COc1ccc(CCN(C)Cc2ccc3n2-c2ccccc2SC3c2ccccc2)cc1OC (stereo unspecified) |  |  | Ki [2]: 74 nM
30 | > 5000 |  |  | COc1ccc(C2Sc3ccccc3-n3c(CNc4ccc(F)cc4)ccc32)c(OC)c1 (stereo unspecified) |  |  | 
31 |  | 790 |  | COc1ccc([C@@H]2Sc3ccccc3N(CCN(C)C)C(=O)[C@@H]2OC(C)=O)cc1 [DILTIAZEM] | 94 | 88 | Decrease [15]: 78%; ED30 [5]: 70 nM
